From ChEMBL document CHEMBL4513216, “Probing the Open Global Health Chemical Diversity Library for Multistage-Active Starting Points for Next-Generation Antimalarials” (ACS Infect Dis, 2020)

Test: Toxicity liver stage against HepG2, at 10uM
Type: cell-based
Design: test concentration 10 uM, cell line HepG2-A16-CD81EGFP
Details: human, HepG2-A16-CD81EGFP cells; read-out: INHIBITION
How it was run: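 Uninfected HepG2-A16-CD81EGFP cells, 3 × 10^3 per well, 1536-well, plated on prespotted compound at 10 μM final, parasite-free screening media added to match infected plates; puromycin 10 μM positive, DMSO 0.5% negative; run in parallel with 48 h PbLuc assay at 37 °C, 5% CO2; viability by CellTiter-Glo luminescence, normalized to controls.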

| Structure (SMILES) | cytotoxicity at 10 µM [%] |
| --- | --- |
| CCCC(O)CN1CC(C)(C)CN(C(=O)CCc2ccccc2)CC1=O (stereo not given) | -15.4 |
| CSCC[C@H](NC(=O)N1CCC(Cc2ccccc2)CC1)C(=O)O | -1.55 |
| O=C1CC(c2cccnc2)c2c(c(C(=O)O)cn2-c2ccc(Cl)cc2)N1 (stereo not given) | -0.462 |
| COC(=O)CNC(=O)c1sccc1N(C)S(=O)(=O)c1ccc(Cl)cc1 | -15.4 |
| O=C(c1ccccc1F)N1CC(c2nc(-c3ccc[nH]c3=O)no2)C1 | 2.21 |
| O=C(c1ccco1)N1CCC(CSCc2ccco2)CC1 | -6.49 |
| CN(C)C(=O)Cc1ccc(NC(=O)c2cn(C)nn2)cc1 | -5.27 |
| C[C@H]1C[C@@H]2CCN(Cc3nccs3)C[C@H]2O1 | -3 |
| CCN1CC[C@]2(CN(C(=O)C3CCOCC3)C[C@H]2c2ccccc2)C1=O | 8.58 |
| O=S(=O)(C1CC1)N1CCn2c(Cn3cncn3)cnc2C1 | 12.2 |
| COCCN1C(=O)C2(CCC(C(=O)Nc3ccc(F)cc3)CC2)N=C1C (stereo not given) | 9.7 |
| c1ccc(CNCC2Cn3nncc3CO2)nc1 (stereo not given) | 4.93 |
| CCOCC1CC2(CCN(C(=O)C3CC=CC3)CC2)CO1 (stereo not given) | 1.5 |
| CN(C)c1nc(N2CCCC2)nc2c1CCN(C(=O)c1ccoc1)CC2 | 14.9 |
| CC(=O)N1CC[C@H]2C(=O)N(c3ccsc3)CCO[C@H]2C1 | 4.47 |
| COCCC1COC2(CCN(C(C)=O)CC2)C1 (stereo not given) | 8.19 |
| Cc1cc(C(=O)N2CCc3c(CN(C)C(C)C)n[nH]c3C2)[nH]n1 | -133 |
| O=C(NCc1ccccc1)c1nn(C2CCS(=O)(=O)C2)c2c1CCCC2 (stereo not given) | 5.92 |
| CC(C)OCCCNC(=O)c1c(-n2cnnn2)sc2c1CCCC2 | 11.9 |
| CSc1ccc(C2CC(=O)Nc3c2c(=O)[nH]n3C(C)C)cc1 (stereo not given) | 6.71 |
| CC(C)n1ncc2c1NC(=O)CSC2C(C)(C)C (stereo not given) | 4.47 |
| O=C(CCO)N1CCOC2(CCCN(C(=O)c3ccco3)C2)C1 (stereo not given) | -11.7 |

| Structure (SMILES) | cytotoxicity at 10 µM [%] |
| --- | --- |
| Cc1ccoc1C(=O)N1CC[C@H]2OCC[C@@]2(COCc2ccncc2)C1 | 5.71 |
| CN1CC(Oc2ccccc2)=NC(SCC(=O)Nc2ccccc2Cl)=N1 | -9.19 |
| Cc1nc(N2CCCC2)ncc1-c1cc(O)nc(N2CCN(C)CC2)n1 | 2.6 |
| CC(C)S(=O)(=O)N1CCN(C(=O)c2cnn(C)c2Cl)CC1 | 1.6 |
| Cc1nn(C)c2c(=O)n(CC(=O)Nc3cc(Cl)cc(Cl)c3)nnc12 | 0.976 |
| CNc1cccc(CC2COCCN(C(=O)c3cccnc3)C2)n1 (stereo not given) | -1.99 |
| CCN(Cc1ccncc1)c1cc(C2CCN2C(C)=O)nc(C)n1 (stereo not given) | 5.25 |
| c1cncc(CN2CCC(c3ccnc4nccn34)C2)c1 (stereo not given) | 5.78 |
| COCC(=O)N1CCC(c2cc3nc(C)cc(C(F)(F)F)n3n2)CC1 | 4.49 |
| CC(C)N1C(=O)CO[C@H]2CCN(C(=O)c3ccc4c(c3)CCC4)CC[C@@H]21 | 3.79 |
| CC(C)CN1CCCC(c2nc(O)c3cc(F)ccc3n2)C1 (stereo not given) | 10.3 |
| CN(Cc1nnc(C2CC2)o1)Cc1ccccc1N1CCOCC1 | -7.83 |
| CCS(=O)(=O)CC(=O)Nc1cc(-c2cccc(F)c2F)n[nH]1 | 10.7 |
| CN1CCC(NC(=O)c2cc(Br)cc(Cl)c2O)C1=O (stereo not given) | -5.79 |
| CCSc1cc(C(=O)N(CC(F)F)C(C)C)ccn1 | 4.64 |
| O=C(NCc1ccc(Br)cc1F)C1(O)CCSCC1 | 6.4 |
| CN(C(=O)c1ccncc1Cl)c1ccccc1S(C)(=O)=O | 17.6 |
| CS(=O)(=O)N1CCCC(C(=O)N2CCOc3ccccc32)C1 (stereo not given) | 0.421 |
| COc1ccc2c(c1)CCCN2Cc1nc(C)c(C)o1 | 4.74 |
| CC(C)(O)CN1CCN(C(=O)c2cccn2Cc2ccccc2)CC1 | -3.88 |
| Cc1ccc(CNC(CN2CCN(C)CC2)c2ccccc2)cc1C (stereo not given) | -7.49 |
| Cc1ncc2c(n1)CN(Cc1cccc3c1OCCO3)CC2 | -1.31 |

| Structure (SMILES) | cytotoxicity at 10 µM [%] |
| --- | --- |
| COc1ccc(C(C)NC(=O)Nc2nnc(C)s2)cc1OC (stereo not given) | 9.67 |
| CCc1ncc2c(n1)CN(Cc1ncc(C(C)(C)C)o1)CC2 | -15.9 |
| CCN(CC)C(=O)Nc1cccc(Oc2ccccn2)c1 | 8.12 |
| COCCN(C)C(=O)Nc1ccc2c(ccn2CC(=O)N(C)C)c1 | 6.71 |
| COCCOCC(=O)Nc1ccccc1F | 14.7 |
| Cn1cc(C(O)CNC(=O)c2cc(Br)ccc2Cl)cn1 (stereo not given) | 2.06 |
| CCN(C(=O)NCCc1ccc(C)cc1C)C(C)CS(C)(=O)=O (stereo not given) | 11.3 |
| Cc1nn(CCC#N)c(C)c1CCC(=O)N(C)Cc1ccsc1 | -3.57 |
| CC(C)Cc1nc(CSC2CCCN(c3cnn(C)c3)C2=O)no1 (stereo not given) | 17.7 |
| CN(C)CCn1ccc2cc(NC(=O)NCc3ccon3)ccc21 | -2.51 |
| N#Cc1ccc(CNc2ncc(C#N)cc2Cl)cc1 | 17.7 |
| CN1CCN(c2cccc(Cl)c2CNCCS(C)(=O)=O)CC1 | -0.641 |
| Cc1ccc(S(=O)(=O)NC(=O)C2(c3ccc(F)cc3)CCC2)c(C)c1 | -1.09 |
| COCc1noc(-c2cc(Cl)c3c(c2)OCCCO3)n1 | 0.174 |
| O=C(CN(CC(O)c1ccc(F)cc1)C1CC1)Nc1cccnc1 (stereo not given) | -4.19 |
| Cc1cc(N2CCc3c(ncn3C)C2)n2nc(C(F)(F)F)nc2n1 | 4.11 |
| CCS(=O)(=O)NC(CCSC)C(=O)Nc1ccccc1C (stereo not given) | 1.06 |
| CN(CCCNC(=O)C1CCCN(C(N)=O)C1)S(C)(=O)=O (stereo not given) | -4.76 |
| CC(CO)NC(=O)c1ccc(NCc2ccccc2)cc1 (stereo not given) | -6.63 |
| CCC(NC(=O)NCC(=O)NC(C)C)c1cc(F)ccc1F (stereo not given) | 0.447 |
| CCCOc1cc(F)ccc1NC(=O)NCc1noc(C)n1 | 7.83 |
| CN(C)CCC1CCN(c2cc(N3CCCC3CO)ncn2)CC1 (stereo not given) | -6.27 |

| Structure (SMILES) | cytotoxicity at 10 µM [%] |
| --- | --- |
| O=C(NCc1nccs1)N1CCOC(c2ccccc2Cl)C1 (stereo not given) | -3.67 |
| O=C(OCc1cc(=O)n2cc(Br)ccc2n1)c1ccc2c(c1)OCO2 | -7.37 |
| Cc1cc(C(N)=O)ccc1NC(=O)c1nc(N2CCCC2)ncc1Cl | -8.94 |
| Cc1ccc(-n2nnc(CC(=O)N3CCOCC3)c2C)cc1 | -12.9 |
| COc1ccc(Cn2cc(C(=O)N(C)Cc3ccon3)nn2)cc1 | 5.61 |
| CCCc1nc(CN(CC)C(=O)c2ccc(S(C)(=O)=O)cc2)no1 | -5.03 |
| N#Cc1ccccc1C(=O)N1C[C@@H](CN2CCCCC2)[C@@H](CO)C1 | -0.165 |
| Cc1cccc(-c2nc(N)nc3c2CN(C(=O)c2ccncn2)C3C)c1 (stereo not given) | 4.65 |
| Cc1ccc(CN2CCN(c3ncnc4[nH]cnc34)CC2CCO)cc1 (stereo not given) | 28 |
| Cc1nc(CC(=O)N2CCCC[C@H](N(C)C)C2)cs1 | 8.27 |
| O=C(c1cccc2ccnn12)N1CCC[C@H]1CN1CCCC1 | -144 |
| CCCc1cc(NCc2noc(COC)n2)n2nccc2n1 | 6.48 |
| O=C(c1ccc(S(=O)(=O)NC2CCC2)cc1)N1CC[C@H]2CNC[C@H]21 | -13.5 |
| Cc1cc(Cc2ccc(S(=O)(=O)N3CCOCC3)cc2)c(=O)[nH]n1 | -13.1 |
| C=C(C)COc1ccccc1NC(=O)NC1CCOCC1 | 4.67 |
| Cc1cc(C(=O)N2CCc3[nH]nc(-c4ccc5c(c4)OCO5)c3C2)no1 | -137 |
| COCC(=O)N1CCC(c2nccn2CC2CC2)CC1 | -14.6 |
| Cc1cc(C)c2nc(CN3CC[C@@H](O)C3)cc(O)c2c1 | -6.23 |
| Cc1ccc2c(ccn2CCC(=O)O)c1 | -3.69 |
| NC(=O)c1cccc(OCC(=O)NS(=O)(=O)c2ccc3c(c2)CCC3)c1 | -6.22 |
| Cc1noc(C)c1CNC(=O)N1CCC(Cc2cnn(C)c2)C1 (stereo not given) | -8.66 |
| COc1c(C2CCCN2Cc2csc(C(C)C)n2)c(C)nn1C (stereo not given) | -1.53 |

| Structure (SMILES) | cytotoxicity at 10 µM [%] |
| --- | --- |
| Cc1nc(CN2CCCN(CCOc3cccc(C#N)c3)CC2)no1 | -5.85 |
| CC(C)c1noc(C(C)N2CCN(CCO)CC2)n1 (stereo not given) | -2.26 |
| O=C1NCc2ccc(NC(=O)C3CCCN3c3nccs3)cc21 (stereo not given) | -6.02 |
| Cc1cc(C)c(CNC(=O)C2CCCN(c3cnccn3)C2)c(=O)[nH]1 (stereo not given) | -13.7 |
| CN(Cc1ccc(F)cc1)C(=O)CN1CCOC(Cn2cncn2)C1 (stereo not given) | -4.07 |
| CC(C)(C)n1ncc2c1CCCC2NCc1cccc2c1OCO2 (stereo not given) | 3.37 |
| CCN1CCN(CC(C)(O)c2cccc(C(F)(F)F)c2)CC1 (stereo not given) | -11.4 |
| Cn1ccc(CN2CCC(CCc3ccc(O)cc3)CC2)cc1=O | 1.2 |
| Cc1noc(CN2Cc3ccccc3CC2c2nnc(C)o2)n1 (stereo not given) | -4.62 |
| Cc1cccc(N2CCCC3(C2)CN(S(=O)(=O)C2CC2)CCO3)c1 (stereo not given) | 11 |
| COCCN(C)C[C@@H]1CCC[C@@H]2CN(Cc3ccc(OC)nc3)C[C@@H]21 | 8.13 |
| Cc1nn(C)c(N(C)C)c1CNC1CCc2c(Cl)cccc21 (stereo not given) | -7.07 |
| Cn1nccc1-c1ncc2c(c1C(=O)O)CCN(Cc1ccncc1)C2 | 6.1 |
| Cn1cc(CN2CCC3(CC2)C(=O)Nc2ccccc23)cn1 | 0.134 |
| COCC(=O)N1CCCn2c(CN3CCCCC3)nnc2C1 | -15.8 |
| O=C(N1CCCC1)N1CC[C@H]2[C@H]1CCN2c1ncccn1 | -1.19 |
| CCOCc1cnc2n1CCN(Cc1scnc1C)C2C (stereo not given) | 8.85 |
| O=C(CC1CC1)N1C[C@@H]2CCN(c3cccnc3)C[C@@H]2C1 | 4.62 |
| CCN1C(=O)[C@H]2CN(CC(C)C)C[C@H]2C12CCN(S(C)(=O)=O)CC2 | 10.3 |
| O=C(c1ccccn1)N1CCn2cnc(COCC3CC3)c2C1 | 11.4 |
| c1ccc(CN2CCOC3(COCCN(c4ncccn4)C3)C2)nc1 (stereo not given) | 8.28 |
| CN(C)C(=O)[C@H]1C[C@H]2CN(S(=O)(=O)Cc3ccccc3)C[C@@H]1O2 | 4.81 |
